Data set [1] concerns Trypanosoma brucei brucei. The data set is described as follows: Antitrypanosomal activity against bloodstream form of Trypanosoma brucei brucei 427 after 3 days by Alamar Blue assay. It counts as functional, organism-based. The settings on record: Trypanosoma brucei, 427, 72 h. On the technique in general: Resazurin is reduced to fluorescent resorufin, in cell work by metabolically active cells.

The test system of data set [2] is Trypanosoma brucei brucei. The experiment in a line: Trypanocidal activity against Trypanosoma brucei brucei by Alamar Blue assay. Type of data set: functional, organism-based.
For data set [3], the system named is Plasmodium falciparum. The data set is described as follows: Antimalarial activity against asexual stage of Plasmodium falciparum 3D7 after 72 hrs by image-based HTS assay. It counts as functional, organism-based. Conditions: 3D7, 72 h.
Data set [4] relates to Plasmodium falciparum. The experiment in a line: Antimalarial activity against early (1 to 3) gametocytic stage of Plasmodium falciparum after 72 hrs by image-based HTS assay. Type of data set: functional, organism-based. Put shortly: (§1)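 P. falciparum early (I–III) or late (IV–V) gametocytes from the authors' large-scale synchronized culture. Exposed to compound in dose response for 72 h. Activity read in an image-based assay. IC50 from duplicate or triplicate points, n ≥ 2, reported as mean ± SD.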

The nature of data set [5]: Selectivity ratio of cytotoxic activity against mouse NIH/3T3 cells to antitrypanosomal activity against amastigote stage of Trypanosoma cruzi.
In another data set the test system is Trypanosoma cruzi. The data set is described as follows: Antitrypanosomal activity against amastigote stage of Trypanosoma cruzi infected in mouse NIH/3T3 cells after 48 hrs by Hoechst staining assay. It counts as functional, organism-based. The settings on record: NIH3T3, 48 h.
The test system of data set [6] is Plasmodium falciparum. The data set is described as follows: Antimalarial activity against late (4 to 5) gametocytic stage of Plasmodium falciparum after 72 hrs by image-based HTS assay. Type of data set: functional, organism-based. In outline: as §1
In data set [7] the test system is Plasmodium falciparum. The experiment in a line: Antimalarial activity against late (4 to 5) gametocytic stage of Plasmodium falciparum at 120 uM after 72 hrs by image-based HTS assay relative to control. Type of data set: functional.
The subject of data set [8] is Plasmodium falciparum. The experiment in a line: Antimalarial activity against late (4 to 5) gametocytic stage of Plasmodium falciparum at 100 uM after 72 hrs by image-based HTS assay relative to control. Type of data set: functional. Put shortly: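 Image-based assay on late-stage (IV–V) P. falciparum gametocytes taken from large-scale production of pure synchronized gametocytes. Compound exposure was 72 h in dose response, with duplicate or triplicate points per concentration and n ≥ 2 independent runs.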

The subject of data set [9] is Plasmodium falciparum. The experiment in a line: Antimalarial activity against early (1 to 3) gametocytic stage of Plasmodium falciparum at 120 uM after 72 hrs by image-based HTS assay relative to control. It counts as functional.

The record followed here is ChEMBL document CHEMBL2434842, “Approaches to protozoan drug discovery: phenotypic screening” (J Med Chem, 2013).

Usually IC50 stands for the point on the concentration scale where inhibition reaches its midpoint. The low end stands for inhibition by little substance, the high end for a need for much substance. As a reminder, the inhibition is the drop in the measured response relative to a control, in per cent. A low value points to a response near the control.

Where a name gives a salt, the structure may show the parent alone. Some results are limits rather than exact numbers.

On to `CC[C@]1(O)C[C@H]2CN(CCc3c([nH]c4ccccc34)[C@@](C(=O)OC)(c3cc4c(cc3OC)N(C=O)[C@H]3[C@@](O)(C(=O)OC)[C@H](OC(C)=O)[C@]5(CC)C=CCN6CC[C@]43[C@@H]65)C2)C1` [VINCRISTINE], for which, in data set [1], the concentration for half-maximal inhibition (IC50) came out at 30 nM.

In [2], `CC(=O)O[C@H]1C(=O)[C@@]2(C)[C@H]([C@H](OC(=O)c3ccccc3)[C@]3(O)C[C@H](OC(=O)[C@H](O)[C@@H](NC(=O)c4ccccc4)c4ccccc4)C(C)=C1C3(C)C)[C@]1(OC(C)=O)CO[C@@H]1C[C@@H]2O` [PACLITAXEL] yielded an IC50 of 1000 nM.

Take `O[C@@H](c1cc(C(F)(F)F)nc2c(C(F)(F)F)cccc12)[C@H]1CCCCN1` (relative stereo) [(S,R)-MEFLOQUINE]: the figures for the IC50 with Plasmodium falciparum [3] and in the data set with Plasmodium falciparum [4] were 200 nM and 220 nM, respectively.

In the case of `CC(=O)N1CCN(c2ccc(OCC3COC(Cn4ccnc4)(c4ccc(Cl)cc4Cl)O3)cc2)CC1` (stereo unspecified) [KETOCONAZOLE], the selectivity ratio in data set [5] (NIH/3T3 cells) was more than 853. Also, the IC50 in the data set on Trypanosoma cruzi was 22.7 nM.

With `COc1ccc(C[C@H](N)C(=O)N[C@H]2[C@@H](O)[C@H](n3cnc4c(N(C)C)ncnc43)O[C@@H]2CO)cc1` [PUROMYCIN], the IC50 in the data set on Plasmodium falciparum [3] turned out to be 64 nM; with Plasmodium falciparum [6] it was 46 nM; in the data set on Plasmodium falciparum [4], 137 nM.

For the compound `C/C=C/C[C@@H](C)[C@@H](O)[C@H]1C(=O)N[C@@H](CC)C(=O)N(C)CC(=O)N(C)[C@@H](CC(C)C)C(=O)N[C@@H](C(C)C)C(=O)N(C)[C@@H](CC(C)C)C(=O)N[C@@H](C)C(=O)N[C@H](C)C(=O)N(C)[C@@H](CC(C)C)C(=O)N(C)[C@@H](CC(C)C)C(=O)N(C)[C@@H](C(C)C)C(=O)N1C` [CYCLOSPORINE], the IC50 in data set [1] was found to be 1.14 nM.

`CC[C@H](C)C(=O)O[C@H]1CCC=C2C=C[C@H](C)[C@H](CC[C@@H]3C[C@@H](O)CC(=O)O3)[C@H]21` [MEVASTATIN]: in data set [1], it took 940 nM to reach half-maximal inhibition (IC50).

With `c1ccc(-c2ccc(C(c3ccccc3)n3ccnc3)cc2)cc1` (stereo unspecified) [BIFONAZOLE], the selectivity ratio in data set [5] (NIH/3T3 cells) is more than 91.6. In the data set on Trypanosoma cruzi, this compound displayed an IC50 of 204 nM.

`COc1cc(NC(C)CCCN)c2ncccc2c1` (stereo unspecified) [PRIMAQUINE]: the figures for the IC50 in the data set on Plasmodium falciparum [3] and in the data set with Plasmodium falciparum [4] were 6090 nM and 5860 nM, respectively. Further, in the data set on Plasmodium falciparum [7], the inhibition at 120 µM is 40%.

As to `O=C1c2c(O)ccc(O)c2C(=O)c2c(NCCNCCO)ccc(NCCNCCO)c21` [MITOXANTRONE HYDROCHLORIDE], the IC50 is 2.4 nM in [1] and 1000 nM in [2].

Turning to `CCN(CC)Cc1cc(Nc2ccnc3cc(Cl)ccc23)ccc1O`, the IC50 came to 28 nM with Plasmodium falciparum [3], 4490 nM in the data set with Plasmodium falciparum [6] and 159 nM with Plasmodium falciparum [4].

With `C[C@H]1[C@H](OC(=O)CCC(=O)O)O[C@@H]2O[C@@]3(C)CC[C@H]4[C@H](C)CC[C@@H]1[C@@]24OO3` [ARTESUNATE], the IC50 in the data set with Plasmodium falciparum [6] amounted to 3.43 nM.

Consider `Clc1ccccc1C(c1ccccc1)(c1ccccc1)n1ccnc1` [CLOTRIMAZOLE], for which the selectivity ratio in [5] (NIH/3T3 cells) was more than 87.2. For the same compound, inhibition in the data set on Trypanosoma cruzi was half-maximal at 187 nM (IC50).

For `C[C@H]1[C@@H](O)O[C@@H]2O[C@@]3(C)CC[C@H]4[C@H](C)CC[C@@H]1[C@@]24OO3` [ARTENIMOL], the IC50 in the data set with Plasmodium falciparum [3] amounted to 0.7 nM.

For the compound `COc1ccc2nc3cc(Cl)ccc3c(Nc3cc(CN4CCCC4)c(O)c(CN4CCCC4)c3)c2n1` [PYRONARIDINE], the half-maximal inhibitory concentration (IC50) turned out to be 46 nM in the data set on Plasmodium falciparum [3], 1300 nM with Plasmodium falciparum [6] and 131 nM in the data set on Plasmodium falciparum [4].

Take `N#C/C(=C1/SCC(c2ccccc2Cl)S1)n1ccnc1` (stereo unspecified) [LANOCONAZOLE]: the selectivity ratio in data set [5] (NIH/3T3 cells) came to 306. In the data set on Trypanosoma cruzi, this compound returned a concentration for half-maximal inhibition (IC50) of 67.1 nM.

Turning to `Clc1ccc(COC(Cn2ccnc2)c2ccc(Cl)cc2Cl)c(Cl)c1` (stereo unspecified) [MICONAZOLE NITRATE], the selectivity ratio in data set [5] (nih/3t3) was more than 19.5. Also, the IC50 in the data set on Trypanosoma cruzi is 826 nM.

For the compound `CCN(CC)CCCC(C)Nc1ccnc2cc(Cl)ccc12` (stereo unspecified) [CHLOROQUINE], 100 µM produced 100% inhibition with Plasmodium falciparum [8].

For `C[C@@H](c1ncncc1F)[C@](O)(Cn1cncn1)c1ccc(F)cc1F` [VORICONAZOLE], in data set [5] (NIH/3T3 cells), the selectivity ratio amounted to 212. The compound also had an IC50 with Trypanosoma cruzi of 96.5 nM.

Take `CO[C@@]12[C@H](COC(N)=O)C3=C(C(=O)C(C)=C(N)C3=O)N1C[C@@H]1N[C@@H]12` [MITOMYCIN]: in data set [2], the IC50 is 1000 nM.

In data set [1], `CC[C@]1(O)C[C@@H]2CN(CCc3c([nH]c4ccccc34)[C@@](C(=O)OC)(c3cc4c(cc3OC)N(C)[C@H]3[C@@](O)(C(=O)OC)[C@H](OC(C)=O)[C@]5(CC)C=CCN6CC[C@]43[C@@H]65)C2)C1` [VINBLASTINE] had an IC50 of 94 nM.

As to `CCc1nc(N)nc(N)c1-c1ccc(Cl)cc1` [PYRIMETHAMINE], the midpoint of inhibition with Plasmodium falciparum [3], the IC50, lay at 14 nM. The results for the inhibition at 120 µM in the data set on Plasmodium falciparum [7] and in the data set with Plasmodium falciparum [9] were 100% and 40%, respectively.

On to `CC[C@H](C)[C@H](NC(=O)[C@H]([C@@H](C)CC)N(C)C(C)=O)C(=O)N[C@H](C(=O)N[C@@H](CC(C)C)C(=O)[C@@]1(C)CO1)[C@@H](C)O` [EPOXOMYCIN], for which the IC50 with Plasmodium falciparum [3] was 2.2 nM; in the data set with Plasmodium falciparum [6], 0.7 nM.

As for `COc1cc(C)c2c(Oc3cccc(C(F)(F)F)c3)c(OC)cc(NC(C)CCCN)c2n1` (stereo unspecified) [TAFENOQUINE], the IC50 in the data set on Plasmodium falciparum [3] amounted to 1070 nM; in the data set with Plasmodium falciparum [6] it was 3370 nM.

Consider `Clc1ccc(CO/N=C(\Cn2ccnc2)c2ccc(Cl)cc2Cl)c(Cl)c1` [OXICONAZOLE NITRATE], for which, in data set [5] (nih/3t3), the selectivity ratio was more than 46.3. This compound also returned an IC50 in the data set on Trypanosoma cruzi of 388 nM.
